Experimental data published in ChEMBL document CHEMBL4689842, “EUbOPEN Chemogenomics Library wave 1” (2021).

System: HEK-293T
Test: Multiplex assay against HEK293T;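 as to Population Tubulin-Different-Phenotype (%): share of the cells with healthy nuclei that show this phenotype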
Type: toxicity, cell-based
Conditions: human
Outline: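 Tubulin, mitochondrial-mass and membrane-permeability phenotypes are per cents of healthy-nucleus cells. Cells were gated by CellPathfinder machine learning into Hoechst high-intensity objects or normal cells, normal cells into healthy, pyknosed or fragmented nuclei, and pyknosed cells into mitotic or apoptotic. Before that, live cells stained at seeding with Hoechst33342, BioTracker Green Microtubule Cytoskeleton Dye, MitoTracker Red and Annexin V Alexa Fluor 680 were imaged on a CQ1 microscope at 37°C and 5% CO2 after compound addition.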

[1] = 12 h, 1 µM, compound concentration 1 uM, replicate 1
[2] = 12 h, 1 µM, compound concentration 1 uM, replicate 2
[3] = 12 h, 10 µM, compound concentration 10 uM, replicate 1
[4] = 12 h, 10 µM, compound concentration 10 uM, replicate 2
[5] = 24 h, 1 µM, compound concentration 1 uM, replicate 1
[6] = 24 h, 1 µM, compound concentration 1 uM, replicate 2
[7] = 24 h, 10 µM, compound concentration 10 uM, replicate 1
[8] = 24 h, 10 µM, compound concentration 10 uM, replicate 2
[9] = 48 h, 1 µM, compound concentration 1 uM, replicate 1
[10] = 48 h, 1 µM, compound concentration 1 uM, replicate 2
[11] = 48 h, 10 µM, compound concentration 10 uM, replicate 1
[12] = 48 h, 10 µM, compound concentration 10 uM, replicate 2

Cc1ccc2c(c1)c1c(n2CCc2ccc(C)nc2)CCN(C)C1 [LATREPIRDINE]
Population Apoptotic (%) [1]: 65% | Population Fragmented Nuclei (%) [1]: 9% | Population Healthy Nuclei (%) [1]: 39% | Population Hoechst High Intensity Objects (%) [1]: 14% | Population Membrane Permeable-Phenotype (%) [1]: 0% | Population Mitochondria Different-Phenotype (%) [1]: 97% | Population Mitotic Cells (%) [1]: 34% | Population Normal (%) [1]: 85% | Population Pyknosed Nuclei (%) [1]: 51% | Population Tubulin-Different-Phenotype (%) [1]: 85% | Total Cell Count [1]: 246 | Population Apoptotic (%) [2]: 28% | Population Fragmented Nuclei (%) [2]: 6% | Population Healthy Nuclei (%) [2]: 38% | Population Hoechst High Intensity Objects (%) [2]: 2% | Population Membrane Permeable-Phenotype (%) [2]: 7% | Population Mitochondria Different-Phenotype (%) [2]: 64% | Population Mitotic Cells (%) [2]: 71% | Population Normal (%) [2]: 97% | Population Pyknosed Nuclei (%) [2]: 54% | Population Tubulin-Different-Phenotype (%) [2]: 39% | Total Cell Count [2]: 209 | Population Apoptotic (%) [3]: 89% | Population Fragmented Nuclei (%) [3]: 30% | Population Healthy Nuclei (%) [3]: 12% | Population Hoechst High Intensity Objects (%) [3]: 24% | Population Membrane Permeable-Phenotype (%) [3]: 8% | Population Mitochondria Different-Phenotype (%) [3]: 95% | Population Mitotic Cells (%) [3]: 10% | Population Normal (%) [3]: 75% | Population Pyknosed Nuclei (%) [3]: 57% | Population Tubulin-Different-Phenotype (%) [3]: 91% | Total Cell Count [3]: 251 | Population Apoptotic (%) [4]: 91% | Population Fragmented Nuclei (%) [4]: 5% | Population Healthy Nuclei (%) [4]: 13% | Population Hoechst High Intensity Objects (%) [4]: 4% | Population Mitochondria Different-Phenotype (%) [4]: 96% | Population Mitotic Cells (%) [4]: 8% | Population Normal (%) [4]: 95% | Population Pyknosed Nuclei (%) [4]: 80% | Population Tubulin-Different-Phenotype (%) [4]: 96% | Total Cell Count [4]: 194 | Population Apoptotic (%) [5]: 55% | Population Fragmented Nuclei (%) [5]: 7% | Population Healthy Nuclei (%) [5]: 42% | Population Hoechst High Intensity Objects (%) [5]: 14% | Population Membrane Permeable-Phenotype (%) [5]: 1% | Population Mitochondria Different-Phenotype (%) [5]: 96% | Population Mitotic Cells (%) [5]: 44% | Population Normal (%) [5]: 85% | Population Pyknosed Nuclei (%) [5]: 50% | Population Tubulin-Different-Phenotype (%) [5]: 87% | Total Cell Count [5]: 276 | Population Apoptotic (%) [6]: 29% | Population Fragmented Nuclei (%) [6]: 5% | Population Healthy Nuclei (%) [6]: 55% | Population Hoechst High Intensity Objects (%) [6]: 4% | Population Membrane Permeable-Phenotype (%) [6]: 11% | Population Mitochondria Different-Phenotype (%) [6]: 55% | Population Mitotic Cells (%) [6]: 70% | Population Normal (%) [6]: 95% | Population Pyknosed Nuclei (%) [6]: 39% | Population Tubulin-Different-Phenotype (%) [6]: 47% | Total Cell Count [6]: 271 | Population Apoptotic (%) [7]: 90% | Population Fragmented Nuclei (%) [7]: 35% | Population Healthy Nuclei (%) [7]: 16% | Population Hoechst High Intensity Objects (%) [7]: 24% | Population Membrane Permeable-Phenotype (%) [7]: 6% | Population Mitochondria Different-Phenotype (%) [7]: 96% | Population Mitotic Cells (%) [7]: 9% | Population Normal (%) [7]: 75% | Population Pyknosed Nuclei (%) [7]: 47% | Population Tubulin-Different-Phenotype (%) [7]: 93% | Total Cell Count [7]: 242 | Population Apoptotic (%) [8]: 93% | Population Fragmented Nuclei (%) [8]: 5% | Population Hoechst High Intensity Objects (%) [8]: 6% | Population Membrane Permeable-Phenotype (%) [8]: 2% | Population Mitochondria Different-Phenotype (%) [8]: 97% | Population Mitotic Cells (%) [8]: 6% | Population Normal (%) [8]: 93% | Population Pyknosed Nuclei (%) [8]: 77% | Population Tubulin-Different-Phenotype (%) [8]: 94% | Total Cell Count [8]: 220 | Population Apoptotic (%) [9]: 59% | Population Fragmented Nuclei (%) [9]: 11% | Population Healthy Nuclei (%) [9]: 61% | Population Hoechst High Intensity Objects (%) [9]: 10% | Population Membrane Permeable-Phenotype (%) [9]: 2% | Population Mitochondria Different-Phenotype (%) [9]: 62% | Population Mitotic Cells (%) [9]: 40% | Population Normal (%) [9]: 89% | Population Pyknosed Nuclei (%) [9]: 27% | Population Tubulin-Different-Phenotype (%) [9]: 67% | Total Cell Count [9]: 332 | Population Apoptotic (%) [10]: 32% | Population Fragmented Nuclei (%) [10]: 6% | Population Healthy Nuclei (%) [10]: 77% | Population Hoechst High Intensity Objects (%) [10]: 3% | Population Membrane Permeable-Phenotype (%) [10]: 8% | Population Mitochondria Different-Phenotype (%) [10]: 23% | Population Mitotic Cells (%) [10]: 67% | Population Normal (%) [10]: 96% | Population Pyknosed Nuclei (%) [10]: 16% | Population Tubulin-Different-Phenotype (%) [10]: 40% | Total Cell Count [10]: 413 | Population Apoptotic (%) [11]: 86% | Population Fragmented Nuclei (%) [11]: 41% | Population Healthy Nuclei (%) [11]: 21% | Population Hoechst High Intensity Objects (%) [11]: 24% | Population Mitotic Cells (%) [11]: 13% | Population Normal (%) [11]: 75% | Population Pyknosed Nuclei (%) [11]: 37% | Population Tubulin-Different-Phenotype (%) [11]: 94% | Total Cell Count [11]: 246 | Population Apoptotic (%) [12]: 87% | Population Fragmented Nuclei (%) [12]: 2% | Population Healthy Nuclei (%) [12]: 42% | Population Hoechst High Intensity Objects (%) [12]: 13% | Population Membrane Permeable-Phenotype (%) [12]: 2% | Population Mitochondria Different-Phenotype (%) [12]: 97% | Population Mitotic Cells (%) [12]: 12% | Population Normal (%) [12]: 86% | Population Pyknosed Nuclei (%) [12]: 55% | Population Tubulin-Different-Phenotype (%) [12]: 90% | Total Cell Count [12]: 198
